Measured values: ChEMBL document CHEMBL1811872, “Tryptophan 2,3-dioxygenase (TDO) inhibitors. 3-(2-(pyridyl)ethenyl)indoles as potential anticancer immunomodulators” (J Med Chem, 2011)
Converted amounts (≈) assume the structure as drawn.

Assays:
[1] = molecular target: Tryptophan 2,3-dioxygenase (Mus musculus, UniProt P48776); assay: Inhibition of mouse TDO expressed in mouse P815B cells assessed as inhibition of tryptophan catabolism by measuring kynurenine production after 8 hrs by HPLC analysis; type: cell-based
Chain of Tryptophan 2,3-dioxygenase (Mus musculus, UniProt P48776) (P48776 whole entry): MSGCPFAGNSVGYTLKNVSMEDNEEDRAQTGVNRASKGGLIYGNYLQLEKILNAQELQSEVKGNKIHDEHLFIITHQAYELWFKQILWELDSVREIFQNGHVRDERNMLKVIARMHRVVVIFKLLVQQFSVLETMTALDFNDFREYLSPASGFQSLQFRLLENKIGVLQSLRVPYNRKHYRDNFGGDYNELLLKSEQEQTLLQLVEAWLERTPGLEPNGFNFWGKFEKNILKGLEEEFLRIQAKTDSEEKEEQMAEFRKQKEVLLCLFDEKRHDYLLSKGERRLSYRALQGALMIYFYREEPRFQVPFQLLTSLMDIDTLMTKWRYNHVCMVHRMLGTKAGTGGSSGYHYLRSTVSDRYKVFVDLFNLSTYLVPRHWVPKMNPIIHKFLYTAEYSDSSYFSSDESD

[2] = Cytotoxicity against mouse P815B cells […] by MTT assay; type: functional; conditions: read-out: LD50 (the source's name)
[3] = Chemical stability of the compound in phosphate buffered saline assessed as compound remaining at pH 7.4 after 1.5 hrs; type: physicochemical; conditions: read-out: Stability
Procedure, shortened: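 Compound was incubated in phosphate-buffered saline, pH 7.4, for 1.5 h; read-out was the percentage of compound recovered.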

[4] = Solubility of the compound in phosphate buffered saline at pH 7.4; type: physicochemical
Procedure, shortened: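 Solubility was measured experimentally in phosphate buffer (PBS), pH 7.4, at room temperature.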

[5] = Plasma concentration in DBA/2 mouse at 160 mg/kg/day, po administered for 7 days with water; type: ADME, organism-based; design: route oral
Procedure, shortened: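 DBA/2 mice received the compound dissolved in drinking water (1 mg/mL) ad libitum. Mean water intake was 4.0 mL/mouse/day, giving about 160 mg/kg/day. Plasma levels of compound, L-Trp and kynurenine were measured at days 0, 1, 2 and 7.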

[6] = molecular target: Tryptophan 2,3-dioxygenase (Homo sapiens, UniProt P48775); assay: Competitive inhibition of human recombinant TDO expressed in Escherichia coli BL21 using L-tryptophan as substrate by measuring conversion of N-formylkynurenine into kynurenine after 30 mins by Michaelis-Menten steady state analysis
Chain of Tryptophan 2,3-dioxygenase (Homo sapiens, UniProt P48775) (P48775 whole entry): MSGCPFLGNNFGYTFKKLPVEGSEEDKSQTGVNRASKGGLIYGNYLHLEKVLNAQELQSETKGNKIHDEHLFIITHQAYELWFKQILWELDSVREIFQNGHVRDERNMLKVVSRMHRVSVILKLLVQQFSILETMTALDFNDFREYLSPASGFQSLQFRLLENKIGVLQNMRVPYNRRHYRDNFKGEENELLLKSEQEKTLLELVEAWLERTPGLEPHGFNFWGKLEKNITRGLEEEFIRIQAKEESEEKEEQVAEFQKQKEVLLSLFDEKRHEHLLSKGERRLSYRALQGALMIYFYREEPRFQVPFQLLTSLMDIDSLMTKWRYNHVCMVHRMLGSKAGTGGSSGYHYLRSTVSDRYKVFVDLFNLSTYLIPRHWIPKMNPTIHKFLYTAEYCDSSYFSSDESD

Compound | IC50 [1] [µM] | CC50 [2] [µM] | further results
C(=C\c1c[nH]c2c1ccc1ccccc12)/c1cccnc1 | > 200 | > 80 | 
Brc1cccc2c(/C=C/c3cccnc3)c[nH]c12 | > 20 | 20 | 
Cn1cc(/C=C/c2cccnc2)c2ccc(F)cc21 | > 200 | > 200 | 
C(=C\c1c[nH]c2ccncc12)/c1cccnc1 | > 200 | > 80 | 
OC/C=C/c1c[nH]c2cc(F)ccc12 | 80 | 100 | 
N#Cc1ccc2[nH]cc(/C=C/c3cccnc3)c2c1 | > 200 | > 200 | 
O=[N+]([O-])c1cccc2[nH]cc(/C=C/c3cccnc3)c12 | > 200 | > 200 | 
COc1cccc(/C=C/c2c[nH]c3cc(F)ccc23)c1 | 10 | 40 | 
Fc1ccc(-c2n[nH]cc2/C=C/c2cccnc2)cc1 | > 200 | > 80 | 
N#CCc1c[nH]c2ccccc12 | > 80 | > 80 | 
Fc1ccc2c(/C=C/c3ccc4ccccc4c3)c[nH]c2c1 | > 200 | > 200 | 
N#C/C=C/c1c[nH]c2ccccc12 | 13 | > 80 | 
Brc1ccc2c(/C=C/c3cccnc3)c[nH]c2c1 | > 200 | > 200 | 
Fc1ccc2c(/C=C/c3cccc(Cl)c3)c[nH]c2c1 | > 200 | > 200 | 
COc1ccc2c(/C=C/c3cccnc3)c[nH]c2c1 | > 200 | > 200 | 
Fc1ccc2[nH]cc(/C=C/c3cccnc3)c2c1 | 5 | > 80 | 
C(=C\c1ccc2ccccc2c1)/c1cccnc1 | > 200 | > 80 | 
Clc1ccc2c(/C=C/c3cccnc3)c[nH]c2c1 | 20 | > 40 | 
Brc1ccc2[nH]cc(/C=C/c3cccnc3)c2c1 | 40 | 20 | 
N#CCCc1c[nH]c2ccccc12 | > 80 | > 80 | 
N#Cc1cccc(/C=C/c2c[nH]c3cc(F)ccc23)c1 | 1 | 20 | 
Cc1ccc2[nH]cc(/C=C/c3cccnc3)c2c1 | > 200 | > 200 | 
c1cncc(CCc2c[nH]c3ccccc23)c1 | 80 | > 80 | 
C(#Cc1c[nH]c2ccccc12)c1cccnc1 | 6 | 200 | 
C(=C\c1n[nH]c2ccccc12)/c1cccnc1 | > 200 | > 80 | 

Compound | IC50 [1] [µM] | CC50 [2] [µM] | further results
C(=C\c1c[nH]cn1)/c1cccnc1 | > 200 | > 80 | 
Cc1cccc2c(/C=C/c3cccnc3)c[nH]c12 | > 200 | > 200 | 
COC(=O)c1cccc2[nH]cc(/C=C/c3cccnc3)c12 | > 200 | > 200 | 
C(=C\c1ccc2[nH]ccc2c1)/c1cccnc1 | > 200 | > 80 | 
Fc1ccc2c(/C=C/c3cccc(Br)c3)c[nH]c2c1 | > 200 | > 200 | 
C(=C\c1c[nH]c2ncccc12)/c1cccnc1 | 18 | > 80 | 
C(=C\c1c(-c2ccccc2)[nH]c2ccccc12)/c1cccnc1 | > 200 | > 200 | 
C(=C\c1c[nH]c2ccccc12)/c1ccccn1 | 20 | > 100 | 
COc1ccc2[nH]cc(/C=C/c3cccnc3)c2c1 | 40 | > 80 | 
O=C(O)/C=C/c1c[nH]c2cc(F)ccc12 | 3 | > 400 | remaining at 1.5 h [3]: 92.9%; solubility [4]: > 300 µM; concentration at 168 h [5]: 1400 nM; Ki [6]: 32.4 µM
CCOC(=O)/C(C#N)=C/c1c[nH]c2cc(F)ccc12 | > 80 | > 80 | 
Brc1cccc2[nH]cc(/C=C/c3cccnc3)c12 | > 200 | > 200 | 
Clc1cccc2c(/C=C/c3cccnc3)c[nH]c12 | > 200 | > 200 | 
COC(=O)/C=C/c1c[nH]c2cc(F)ccc12 | 2 | 40 | 
Fc1ccc2c(/C=C/c3cccnc3)c[nH]c2c1 | 1 | > 80 | remaining at 1.5 h [3]: 67.6%; solubility [4]: 92 µM (≈ 21.9 µg/mL); concentration at 168 h [5]: 100 nM
N#C/C(=C\c1c[nH]c2cc(F)ccc12)C(=O)O | > 80 | > 80 | 
Cc1[nH]c2ccccc2c1/C=C/c1cccnc1 | > 200 | > 200 | 
O=C(O)/C=C/c1c[nH]c2ccccc12 | 18 | > 400 | 
C(=C\c1c[nH]c2ccccc12)/c1ccncc1 | 20 | > 100 | 
N#CSCCc1c[nH]c2ccccc12 | 44 | > 80 | 
COc1cccc2c(/C=C/c3cccnc3)c[nH]c12 | > 200 | > 200 | 
N#C/C=C/c1c[nH]c2cc(F)ccc12 | 3 | > 80 | 
N#C/C=C\c1c[nH]c2ccccc12 | > 80 | > 80 | 
COC(=O)c1ccc2c(/C=C/c3cccnc3)c[nH]c2c1 | > 200 | > 200 | 
N#Cc1cccc2[nH]cc(/C=C/c3cccnc3)c12 | > 200 | > 200 | 

Compound | IC50 [1] [µM] | CC50 [2] [µM] | further results
Fc1cccc(/C=C/c2c[nH]c3cc(F)ccc23)c1 | 10 | 40 | 
Fc1ccc2c(/C=C/c3ccncc3)c[nH]c2c1 | 3 | 200 | 
C/C=C/c1c[nH]c2ccccc12 | > 80 | > 80 | 
N#Cc1c[nH]c2ccccc12 | > 80 | > 80 | 
Fc1cccc2c(/C=C/c3cccnc3)c[nH]c12 | 50 | > 400 | 
O=[N+]([O-])c1cccc(/C=C/c2c[nH]c3cc(F)ccc23)c1 | 3 | 40 | 
COC(=O)c1ccc2[nH]cc(/C=C/c3cccnc3)c2c1 | > 200 | > 200 | 
O=C(O)C(=Cc1c[nH]c2cc(F)ccc12)C(=O)O | > 80 | > 80 | 
Fc1ccc2c(/C=C/c3ccccn3)c[nH]c2c1 | 3 | 100 | 
Fc1cccc2[nH]cc(/C=C/c3cccnc3)c12 | 10 | > 80 | 
C(=C\c1c[nH]c2ccccc12)/c1cccnc1 | 1 | > 80 | 
c1ccc2c(Cc3nnn[nH]3)c[nH]c2c1 | > 80 | > 80 | 
c1cncc(CCCc2c[nH]c3ccccc23)c1 | > 200 | > 200 | 
N#C/C(=C\c1c[nH]c2cc(F)ccc12)c1ccccc1 | > 80 | > 80 | 
Fc1ccc2c(/C=C/c3ccccc3)c[nH]c2c1 | 40 | 40 | 
C(=C\c1c[nH]c2ccccc12)/c1nnn[nH]1 | 10 | > 80 | 
Oc1ccc2c(/C=C/c3cccnc3)c[nH]c2c1 | > 200 | > 200 | 
Clc1ccc2[nH]cc(/C=C/c3cccnc3)c2c1 | 20 | > 80 | 
c1ccc2c(CCc3nnn[nH]3)c[nH]c2c1 | > 80 | > 80 | 
Clc1cccc2[nH]cc(/C=C/c3cccnc3)c12 | > 40 | 40 | 
O=[N+]([O-])c1ccc2[nH]cc(/C=C/c3cccnc3)c2c1 | > 200 | > 200 | 
Cc1ccc2c(/C=C/c3cccnc3)c[nH]c2c1 | > 200 | > 200 | 
c1ccc2c(-c3nnn[nH]3)c[nH]c2c1 | > 80 | > 80 | 
O=C(O)c1ccc2[nH]cc(/C=C/c3cccnc3)c2c1 | > 200 | > 200 | 
